The source of these data is ChEMBL document CHEMBL1909595, “Characterization of a novel and selective CB1 antagonist as a radioligand for receptor occupancy studies” (Bioorg Med Chem Lett, 2011).

In data set [1] the test system is Brain. Description: Drug uptake in brain of CB1 receptor knockout mouse at 10 uM. Type of data set: ADME, tissue-based. Particulars: in vivo; call rule not given here.
Data set [2] addresses T1, Cannabinoid receptor 1 (Homo sapiens, UniProt P21554). In words: Binding affinity to human CB1 receptor expressed in CHO cells after 90 mins by scintillation counting. In kind it is cell-based. In outline:
(§1)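 Rat whole-brain or CHO (human CB1) membranes were homogenized in 10 mM HEPES/1 mM EGTA pH 7.4 with protease inhibitors, DTT and sucrose. Centrifuged at 1000 g, then the pellet was taken at 100,000 g and resuspended in 20 mM HEPES, 1 mM EGTA, 1 mM DTT, 1 mM MgCl2. Saturation with increasing [3H]BMS-725519; nonspecific binding by cold BMS-725519. 90 min at room temperature, GF/B filtration, scintillation counting. Kd and Bmax derived.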

The test system of data set [3] is Brain. In words: Drug uptake in brain of mouse expressing CB1 receptor at 10 uM. Type of data set: ADME, tissue-based. Particulars: in vivo.
Data set [4] concerns the target T2, Cannabinoid receptor 1 (Rattus norvegicus, UniProt P20272). Description: Binding affinity to rat brain CB1 receptor after 90 mins by scintillation counting. In outline: as §1
For data set [5], the system named is Rattus norvegicus. Description: Ex vivo receptor occupancy of CB1 receptor in Sprague-Dawley rat at 30 mg/kg, po measured 6 hrs post dose. Type of data set: functional. In outline: (§2)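 Male Sprague-Dawley rats were dosed p.o. (0.03–30 mg/kg, vehicle 10% DMAC/cremophor/ethanol, 2 ml/kg) 1 h before the dark cycle. Brains were taken 6 h post-dose, three per group, frozen and cut into 20 µm cryosections. Sections pre-incubated 30 s, then 6 min with 40 nM [3H]BMS-725519 in chilled HEPES buffer. Nonspecific binding by 5 µM unlabelled BMS-725519. Three 30 s washes. Cerebellar density measured by phosphor imaging (DLU/mm², background-subtracted); occupancy expressed relative to vehicle specific binding.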

Data set [6] relates to Plasma. Description: Free plasma concentration in Sprague-Dawley rat at 0.03 mg/kg, po measured 6 hrs post dose. In kind it is ADME, organism-based. Also on record: dose 0.03 mg/kg, route oral. Particulars: in vivo.
Data set [7] addresses T2, Cannabinoid receptor 1. In words: Displacement of [3H]-SR-141716 from rat CB1 receptor. (In general: Loss of bound radioactivity is the signal in a displacement assay; it reports binding, not function.)
In data set [8] the test system is Plasma. In words: Free plasma concentration in Sprague-Dawley rat at 3 mg/kg, po measured 6 hrs post dose. Type of data set: ADME, organism-based. Also on record: dose 3 mg/kg, route oral. Particulars: in vivo.
The target of another data set is Cannabinoid receptor 2 (Homo sapiens, UniProt P34972). In words: Displacement of [3H]-CP55940 from human CB2 receptor.
Chain of Cannabinoid receptor 2 (P34972 whole entry): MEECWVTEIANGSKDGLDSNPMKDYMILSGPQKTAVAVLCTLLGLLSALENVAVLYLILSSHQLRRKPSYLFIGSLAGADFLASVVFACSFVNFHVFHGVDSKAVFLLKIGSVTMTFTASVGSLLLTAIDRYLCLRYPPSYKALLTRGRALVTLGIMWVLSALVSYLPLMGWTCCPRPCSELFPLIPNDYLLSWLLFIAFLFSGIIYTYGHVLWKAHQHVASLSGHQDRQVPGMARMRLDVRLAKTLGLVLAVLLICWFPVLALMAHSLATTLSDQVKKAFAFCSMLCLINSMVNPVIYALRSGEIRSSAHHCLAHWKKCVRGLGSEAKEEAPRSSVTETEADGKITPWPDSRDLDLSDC
In data set [9] the test system is Rattus norvegicus. Description: Antiobesity activity in Sprague-Dawley rat assessed as reduction in food intake at 0.1 mg/kg, po measured after 20 hrs. Type of data set: functional. Also on record: scale not given: the % may be the effect or the level left. In outline:
(§3)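 Male Sprague-Dawley rats, six per group, trained to bar-press for food pellets in operant chambers. Dosed p.o. in 10% DMAC/10% EtOH/10% Cremophor/70% water at 2 ml/kg. Two 20 h sessions starting at dark-cycle onset, 4 h apart. The first session was the baseline used to balance groups. Pellets counted at 1, 2, 4, 8, 12 and 20 h after lock-out. One-way ANOVA with Fisher PLSD.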

The test system of data set [10] is Rattus norvegicus. In words: Ex vivo receptor occupancy of CB1 receptor in Sprague-Dawley rat at 0.03 mg/kg, po measured 6 hrs post dose. Type of data set: functional. In outline: as §2
Data set [11] has as its system Rattus norvegicus. Description: Antiobesity activity in Sprague-Dawley rat assessed as reduction in food intake at 3 mg/kg, po measured after 20 hrs. The arrangement: scale not given: the % may be the effect or the level left. Type of data set: functional. In outline:
as §3

Data set [12] concerns Plasma. In words: Free plasma concentration in Sprague-Dawley rat at 1 mg/kg, po measured 6 hrs post dose. Type of data set: ADME, organism-based. Also on record: dose 1 mg/kg, route oral. Particulars: in vivo.
In data set [13] the test system is Rattus norvegicus. In words: Ex vivo receptor occupancy of CB1 receptor in Sprague-Dawley rat at 3 mg/kg, po measured 6 hrs post dose. Type of data set: functional. In outline: as §2
Data set [14] concerns Rattus norvegicus. In words: Antiobesity activity in Sprague-Dawley rat assessed as reduction in food intake at 0.3 mg/kg, po measured after 20 hrs. In kind it is functional. Also on record: scale not given: the % may be the effect or the level left. In outline:
as §3

Data set [15] has as its target T2, Cannabinoid receptor 1. Description: Displacement of [3H]BMS-725519 from rat brain CB1 receptor after 45 mins by autoradiography.
The subject of data set [16] is Plasma. Description: Free plasma concentration in Sprague-Dawley rat at 0.1 mg/kg, po measured 6 hrs post dose. Particulars: in vivo. In kind it is ADME, organism-based. Also on record: dose 0.1 mg/kg, route oral.
The subject of data set [17] is Rattus norvegicus. Description: Ex vivo receptor occupancy of CB1 receptor in Sprague-Dawley rat at 1 mg/kg, po measured 6 hrs post dose. Type of data set: functional. In outline: as §2
For data set [18], the system named is Rattus norvegicus. In words: Antiobesity activity in Sprague-Dawley rat assessed as reduction in food intake at 10 mg/kg, po measured after 20 hrs. The arrangement: scale not given: the % may be the effect or the level left. Type of data set: functional. In outline:
as §3

The target of data set [19] is T1, Cannabinoid receptor 1. In words: Displacement of [3H]-SR-141716 from human CB1 receptor.
Data set [20] has as its system Rattus norvegicus. Description: Ex vivo receptor occupancy of CB1 receptor in Sprague-Dawley rat at 0.1 mg/kg, po measured 6 hrs post dose. Type of data set: functional. In outline:
as §2

Data set [21] has as its system Plasma. In words: Free plasma concentration in Sprague-Dawley rat at 30 mg/kg, po measured 6 hrs post dose. Type of data set: ADME, organism-based. The arrangement: dose 30 mg/kg, route oral. Particulars: in vivo.
Data set [22] relates to Rattus norvegicus. Description: Antiobesity activity in Sprague-Dawley rat assessed as reduction in food intake at 0.03 mg/kg, po measured after 20 hrs. Type of data set: functional. The arrangement: scale not given: the % may be the effect or the level left. In outline:
as §3

Data set [23] has as its system Rattus norvegicus. In words: Antiobesity activity in Sprague-Dawley rat assessed as reduction in food intake at 30 mg/kg, po measured after 20 hrs. Type of data set: functional. Also on record: scale not given: the % may be the effect or the level left. In outline: as §3
Data set [24] deals with Plasma. Description: Free plasma concentration in Sprague-Dawley rat at 0.3 mg/kg, po measured 6 hrs post dose. Type of data set: ADME, organism-based. The arrangement: dose 0.3 mg/kg, route oral. Particulars: in vivo.
Data set [25] can be described thus: Protein binding in human. In kind it is ADME.
For data set [26], the system named is Rattus norvegicus. Description: Ex vivo receptor occupancy of CB1 receptor in Sprague-Dawley rat at 10 mg/kg, po measured 6 hrs post dose. Type of data set: functional. In outline: as §2
For data set [27], the system named is Rattus norvegicus. Description: Ex vivo receptor occupancy of CB1 receptor in Sprague-Dawley rat at 0.3 mg/kg, po measured 6 hrs post dose. Type of data set: functional. In outline: as §2
The test system of data set [28] is Rattus norvegicus. In words: Antiobesity activity in Sprague-Dawley rat assessed as reduction in food intake at 1 mg/kg, po measured after 20 hrs. In kind it is functional. Also on record: scale not given: the % may be the effect or the level left. In outline: as §3
The subject of data set [29] is Plasma. In words: Free plasma concentration in Sprague-Dawley rat at 10 mg/kg, po measured 6 hrs post dose. Type of data set: ADME, organism-based. The arrangement: dose 10 mg/kg, route oral. Particulars: in vivo.

As a reminder, the Kd is the free concentration of one partner at which half of the binding sites on the other are occupied at equilibrium, for simple one-to-one binding. For orientation: IC50 means the concentration at which inhibition is half-maximal. By fraction unbound is commonly meant the share of the substance not bound to proteins or other matrix.

T2 sequence (P20272 whole entry): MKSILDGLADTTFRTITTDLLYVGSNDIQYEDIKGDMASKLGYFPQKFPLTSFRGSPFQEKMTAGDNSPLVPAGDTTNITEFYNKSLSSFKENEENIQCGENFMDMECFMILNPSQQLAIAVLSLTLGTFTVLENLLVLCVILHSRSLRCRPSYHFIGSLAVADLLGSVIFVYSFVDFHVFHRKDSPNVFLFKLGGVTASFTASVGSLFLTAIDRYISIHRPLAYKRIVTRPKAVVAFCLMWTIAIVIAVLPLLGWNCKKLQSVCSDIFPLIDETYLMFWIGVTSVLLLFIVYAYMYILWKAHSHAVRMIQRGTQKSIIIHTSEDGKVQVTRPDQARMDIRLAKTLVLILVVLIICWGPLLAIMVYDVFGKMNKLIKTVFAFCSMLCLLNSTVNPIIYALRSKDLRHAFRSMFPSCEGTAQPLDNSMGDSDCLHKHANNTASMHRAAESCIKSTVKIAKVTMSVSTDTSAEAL
T1 sequence (P21554 whole entry): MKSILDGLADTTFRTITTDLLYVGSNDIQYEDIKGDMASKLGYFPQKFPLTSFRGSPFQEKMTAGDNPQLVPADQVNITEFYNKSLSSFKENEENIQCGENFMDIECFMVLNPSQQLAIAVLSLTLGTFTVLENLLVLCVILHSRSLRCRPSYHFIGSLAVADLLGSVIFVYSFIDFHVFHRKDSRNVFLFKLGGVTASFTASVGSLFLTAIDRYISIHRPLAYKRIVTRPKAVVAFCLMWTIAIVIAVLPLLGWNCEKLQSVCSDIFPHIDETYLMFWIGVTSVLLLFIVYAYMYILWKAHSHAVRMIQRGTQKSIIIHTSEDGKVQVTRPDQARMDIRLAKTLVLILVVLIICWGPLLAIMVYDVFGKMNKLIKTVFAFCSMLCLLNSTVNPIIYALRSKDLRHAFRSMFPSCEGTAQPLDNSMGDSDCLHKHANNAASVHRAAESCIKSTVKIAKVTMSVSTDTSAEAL

In the case of `[3H]c1cc(-c2cnn3c(=O)n(Cc4ccc(C(F)(F)F)nc4[3H])nc3c2-c2ccncc2)ccc1Cl`, the Drug uptake result in the data set on Brain [1] is “Not Active”; with Brain [3] it was “Active”. Also, the Kd on Cannabinoid receptor 1 [2] is 3.95 nM; at Cannabinoid receptor 1 [4], 29.1 nM.
Consider `O=c1n(Cc2ccc(C(F)(F)F)nc2)nc2c(-c3ccncc3)c(-c3ccc(Cl)cc3)cnn12`, for which the Activity with Rattus norvegicus [5] stood at 74.1%; in the data set on Rattus norvegicus [9], 0%; in the data set on Rattus norvegicus [10] it was 12.7%; with Rattus norvegicus [11], 41.5%; in the data set on Rattus norvegicus [13], 55.6%; in the data set with Rattus norvegicus [14] it was 22.3%. Moreover, the Activity in the data set with Rattus norvegicus [17] is 29.8%; with Rattus norvegicus [18], 67.4%; in the data set with Rattus norvegicus [20], 14.3%; in the data set with Rattus norvegicus [22] it was 0%; in the data set with Rattus norvegicus [23], 72.5%; in the data set on Rattus norvegicus [26] it was 64.5%. The figures for the Activity in the data set on Rattus norvegicus [27] and in the data set on Rattus norvegicus [28] were 20.6% and 23.7%, respectively. The “Cp(f)” value in the data set with Plasma [6] was found to be 1.5 nM; with Plasma [8], 112 nM; in the data set on Plasma [12] it was 49.4 nM; in the data set with Plasma [16], 5.4 nM; in the data set with Plasma [21] it was 1047 nM; in the data set with Plasma [24], 15.3 nM. Moreover, the “Cp(f)” value in the data set on Plasma [29] worked out at 531 nM. The Kd is 12.4 nM on Cannabinoid receptor 1 [7], over 10000 nM on Cannabinoid receptor 2 and 4.6 nM on Cannabinoid receptor 1 [19]. In addition, at Cannabinoid receptor 1 [15], the IC50 stood at 37 nM. This compound gave a fraction unbound in data set [25] of 0.05.
